Reference: ChEMBL document CHEMBL2321718, “Antioxidant activities of thiosemicarbazones from substituted benzaldehydes and N-(tetra-O-acetyl-β-D-galactopyranosyl)thiosemicarbazide” (Eur J Med Chem, 2013)

Key:
Assay type in all cases: functional
[1] = tested on: Rattus norvegicus; experiment: (§1) Antioxidant activity against CCl4-induced oxidative hepatic injury Wistar albino rat model assessed as effect on liver cytosolic catalase activity per mg protein at 100 mg/kg, ip for 7 consecutive days prior to CCL4 challenge measured 24 hrs post CCl4 challenge (reference value: 218.25 +/-11.43 U/mg protein); conditions: route intraperitoneal
[2] = tested on: Radical scavenging activity; experiment: Antioxidant activity assessed as DPPH radical scavenging activity at 200 uM after 30 mins by spectrophotometry
Outline: (§2)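 Wistar-independent cell-free assay: 5 µl sample in 96% ethanol (solutions 0.5, 1.0, 2.0, 4.0, 8.0, 12.0 mM before mixing) added to 195 µl DPPH in 96% ethanol (solution labelled […]). Incubated 30 min at 25 °C, then A518 read. %AA = (A_DPPH − A_sample)/(A_DPPH − A_ethanol)×100. Triplicates averaged. IC50 from linear regression of mean %AA against concentration. Resveratrol positive control.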

[3] = tested on: Rattus norvegicus; experiment: as §1, with “GSH-Px” for “catalase”, “0.27 +/-0.01” for “218.25 +/-11.43”; conditions: route intraperitoneal
[4] = tested on: Radical scavenging activity; experiment: Antioxidant activity assessed as DPPH radical scavenging activity at 25 uM after 30 mins by spectrophotometry; outline: as §2
[5] = tested on: Radical scavenging activity; experiment: Antioxidant activity assessed as DPPH radical scavenging activity after 30 mins by spectrophotometry; outline: as §2
[6] = tested on: Rattus norvegicus; experiment: as §1, with “SOD” for “catalase”, “5.42 +/-0.29” for “218.25 +/-11.43”; conditions: route intraperitoneal
Outline: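 Wistar albino rats (100–150 g), 7 per group, dosed i.p. at 100 mg/kg/day for 7 days. Then CCl4 in olive oil (1:1) i.p. at 0.6 mL/kg. Liver taken 24 h later, homogenized in 1.15% KCl-10 mM phosphate/EDTA pH 7.4, cytosol obtained by sequential centrifugation. SOD read as the rate of cytochrome C reduction at 550 nm over 5 min (xanthine/xanthine oxidase, KCN, deoxycholate). Units/mg Lowry protein.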

[7] = tested on: Radical scavenging activity; experiment: Antioxidant activity assessed as DPPH radical scavenging activity at 300 uM after 30 mins by spectrophotometry; outline: as §2
[8] = tested on: Radical scavenging activity; experiment: Antioxidant activity assessed as DPPH radical scavenging activity at 12.5 uM after 30 mins by spectrophotometry; outline: as §2
[9] = tested on: Radical scavenging activity; experiment: Antioxidant activity assessed as DPPH radical scavenging activity at 100 uM after 30 mins by spectrophotometry; outline: as §2
[10] = tested on: Radical scavenging activity; experiment: Antioxidant activity assessed as DPPH radical scavenging activity at 50 uM after 30 mins by spectrophotometry; outline: as §2

| Structure (SMILES) | Activity [1] [U/mg] | Activity [2] [%] | Activity [3] [U/mg] | Activity [4] [%] | IC50 [5] [µM] | Activity [6] [U/mg] | Activity [7] [%] | Activity [8] [%] | Activity [9] [%] | Activity [10] [%] |
| --- | --- | --- | --- | --- | --- | --- | --- | --- | --- | --- |
| CC(=O)OC[C@H]1O[C@@H](NC(=S)N/N=C/c2ccc(F)cc2)[C@H](OC(C)=O)[C@@H](OC(C)=O)[C@H]1OC(C)=O | 351 | 55.6 | 0.69 | 13.3 | 197 | 8.6 | 67.2 | 8.51 | 34.3 | 17.1 |
| CC(=O)OC[C@H]1O[C@@H](NC(=S)N/N=C/c2ccc([N+](=O)[O-])cc2)[C@H](OC(C)=O)[C@@H](OC(C)=O)[C@H]1OC(C)=O | 352 | 53.3 | 0.71 | 11.3 | 210 | 8.79 | 64.5 | 6.11 | 29.1 | 18.5 |
| CC(=O)OC[C@H]1O[C@@H](NC(=S)N/N=C/c2cccc([N+](=O)[O-])c2)[C@H](OC(C)=O)[C@@H](OC(C)=O)[C@H]1OC(C)=O | 361 | 38.3 | 0.73 | 13.7 | 283 | 9.01 | 51.2 | 7.05 | 26.3 | 19.6 |
| CC(=O)OC[C@H]1O[C@@H](NC(=S)N/N=C/c2ccc(Br)cc2)[C@H](OC(C)=O)[C@@H](OC(C)=O)[C@H]1OC(C)=O | 389 | 35.4 | 0.98 | 9.04 | > 300 | 9.95 | 44.3 | 5.38 | 23.5 | 17.5 |
| COc1ccc(/C=N/NC(=S)N[C@@H]2O[C@H](COC(C)=O)[C@H](OC(C)=O)[C@H](OC(C)=O)[C@H]2OC(C)=O)cc1O | 352 | 56.8 | 0.59 | 17.4 | 182 | 8.76 | 69.6 | 8.16 | 40.1 | 28.2 |
| CC(=O)OC[C@H]1O[C@@H](NC(=S)N/N=C/c2ccc(C)cc2)[C@H](OC(C)=O)[C@@H](OC(C)=O)[C@H]1OC(C)=O | 354 | 53.3 | 0.72 | 12.8 | 206 | 8.82 | 65 | 7.21 | 32.8 | 18.1 |
| CC(=O)OC[C@H]1O[C@@H](NC(=S)N/N=C/c2ccc(C(C)C)cc2)[C@H](OC(C)=O)[C@@H](OC(C)=O)[C@H]1OC(C)=O | 391 | 18.1 | 1.01 | 5.32 | > 300 | 9.92 | 24.5 | 2.17 | 15.1 | 9.65 |
| CC(=O)OC[C@H]1O[C@@H](NC(=S)N/N=C/c2ccc(Cl)cc2)[C@H](OC(C)=O)[C@@H](OC(C)=O)[C@H]1OC(C)=O | 358 | 38.4 | 0.7 | 10.1 | 270 | 8.91 | 55.4 | 7.15 | 19.8 | 17.6 |
| COc1cccc(/C=N/NC(=S)N[C@@H]2O[C@H](COC(C)=O)[C@H](OC(C)=O)[C@H](OC(C)=O)[C@H]2OC(C)=O)c1 | 362 | 34 | 0.71 | 11.5 | 276 | 8.89 | 55.1 | 7.34 | 27.2 | 15.6 |
| CC(=O)OC[C@H]1O[C@@H](NC(=S)N/N=C/c2ccc(O)cc2)[C@H](OC(C)=O)[C@@H](OC(C)=O)[C@H]1OC(C)=O | 332 | 68.7 | 0.51 | 22.6 | 108 | 8.24 | 75.1 | 11.4 | 49.2 | 33.3 |
| CC(=O)OC[C@H]1O[C@@H](NC(=S)N/N=C/c2ccc(N(C)C)cc2)[C@H](OC(C)=O)[C@@H](OC(C)=O)[C@H]1OC(C)=O | 295 | 74.5 | 0.71 | 30.9 | 56 | 5.81 | 78.5 | 14.3 | 68.2 | 48.9 |
| COc1cc(/C=N/NC(=S)N[C@@H]2O[C@H](COC(C)=O)[C@H](OC(C)=O)[C@H](OC(C)=O)[C@H]2OC(C)=O)ccc1O | 290 | 71.2 | 0.37 | 27.1 | 75 | 6.57 | 74 | 9.45 | 60.3 | 45.6 |
| Oc1ccc(/C=C/c2cc(O)cc(O)c2)cc1 [RESVERATROL] | 285 | 70.4 | 0.35 | 22.6 | 94 | 7.49 | 75.6 | 9.13 | 54 | 33.8 |
| CCOc1cc(/C=N/NC(=S)N[C@@H]2O[C@H](COC(C)=O)[C@H](OC(C)=O)[C@H](OC(C)=O)[C@H]2OC(C)=O)ccc1O | 284 | 68.3 | 0.69 | 30.2 | 71 | 6.45 | 69.2 | 14.2 | 59.4 | 45.4 |
